Reference: ChEMBL document CHEMBL2407079, “Potent DGAT1 Inhibitors in the Benzimidazole Class with a Pyridyl-oxy-cyclohexanecarboxylic Acid Moiety” (ACS Med Chem Lett, 2013)
Calls of active or inactive are those of the source. No cut-off for these calls is given here.

What was measured:
[1] = target: T1, Diacylglycerol O-acyltransferase 1 (Mus musculus, UniProt Q9Z2A7); assay: Inhibition of mouse DGAT1
T1 sequence (Q9Z2A7 whole entry): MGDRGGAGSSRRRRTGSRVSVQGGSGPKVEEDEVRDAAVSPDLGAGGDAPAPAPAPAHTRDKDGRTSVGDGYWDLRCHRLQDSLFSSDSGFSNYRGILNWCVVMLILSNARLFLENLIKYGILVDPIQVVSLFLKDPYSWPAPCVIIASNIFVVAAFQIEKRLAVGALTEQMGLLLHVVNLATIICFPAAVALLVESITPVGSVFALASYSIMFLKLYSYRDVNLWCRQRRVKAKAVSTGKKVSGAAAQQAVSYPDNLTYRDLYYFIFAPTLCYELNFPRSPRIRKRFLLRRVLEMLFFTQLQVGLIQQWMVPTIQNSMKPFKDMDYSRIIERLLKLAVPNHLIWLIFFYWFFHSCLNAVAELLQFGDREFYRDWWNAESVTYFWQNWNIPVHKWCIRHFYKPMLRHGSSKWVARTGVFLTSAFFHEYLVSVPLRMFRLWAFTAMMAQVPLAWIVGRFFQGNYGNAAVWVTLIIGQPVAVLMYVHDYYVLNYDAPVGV

[2] = Lipophilicity, log D of the compound by HPLC analysis; assay type: physicochemical
[3] = target: T2, Diacylglycerol O-acyltransferase 1 (Homo sapiens, UniProt O75907); assay: Inhibition of human DGAT1
T2 sequence (O75907 whole entry): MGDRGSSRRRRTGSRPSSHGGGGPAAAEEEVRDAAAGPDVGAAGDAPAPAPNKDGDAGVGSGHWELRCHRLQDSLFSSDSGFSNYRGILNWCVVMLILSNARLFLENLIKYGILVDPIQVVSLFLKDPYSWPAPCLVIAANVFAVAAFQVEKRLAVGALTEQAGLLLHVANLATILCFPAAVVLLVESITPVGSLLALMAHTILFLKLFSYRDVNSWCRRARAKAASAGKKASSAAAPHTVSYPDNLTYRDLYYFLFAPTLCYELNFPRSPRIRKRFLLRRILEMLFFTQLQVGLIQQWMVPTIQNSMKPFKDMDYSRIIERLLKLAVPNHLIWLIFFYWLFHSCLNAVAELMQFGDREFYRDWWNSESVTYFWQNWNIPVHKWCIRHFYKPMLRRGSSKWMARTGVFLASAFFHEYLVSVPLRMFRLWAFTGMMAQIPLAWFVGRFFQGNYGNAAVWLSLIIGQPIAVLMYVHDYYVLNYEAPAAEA

[4] = tested on: Mus musculus; assay: Reduction in triglyceride excursion in mouse at 3 mg/kg, po by lipid tolerance test; assay type: functional; design: scale not given: the % may be the effect or the level left
[5] = tested on: Canis familiaris; assay: Reduction in triglyceride excursion in dog at 3 mg/kg, po administered 1 hr prior lipid-challenge measured up to 24 hrs by lipid tolerance test; assay type: functional, organism-based; design: dose 3 mg/kg; details: Canis lupus familiaris
How it was run: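 Dog lipid tolerance test. Oral dose of 3 mg/kg in 0.5% methyl cellulose; lipid challenge 1 h after dosing; triglyceride excursion compared with a vehicle group over time; plasma drug levels sampled from 0 to 24 h.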

[6] = tested on: Rhesus monkey; assay: AUC in rhesus monkey assessed as trans-4-(5-(5-fluoro-1H-benzo[d]imidazol-2-yl)-2,3'-bipyridin-6'-yloxy)cyclohexanecarboxylic acid at 2 mg/kg, po; assay type: ADME, organism-based, Macaca mulatta, Plasma; design: dose 2 mg/kg, route oral; details: in vivo
How it was run: (§1)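 Rhesus monkeys; iv 1 mg/kg as a solution in EtOH/PEG400/water (10:50:40), and oral 2 mg/kg as a solution in 0.5% methylcellulose. Plasma measured for the parent and the epimer metabolite.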

[7] = AUC in rhesus monkey at 2 mg/kg, po; assay type: ADME, organism-based, Macaca mulatta; design: dose 2 mg/kg, route oral; details: plasma; how it was run: as §1
[8] = Cmax in rhesus monkey at 2 mg/kg, po; assay type: ADME, organism-based, Macaca mulatta; design: dose 2 mg/kg, route oral; details: in vivo; how it was run: as §1
[9] = Tmax in rhesus monkey at 2 mg/kg, po; assay type: ADME, organism-based, Macaca mulatta; design: dose 2 mg/kg, route oral; details: in vivo; how it was run: as §1
[10] = Half life in rhesus monkey at 1 mg/kg, iv; assay type: ADME, organism-based, Macaca mulatta; design: dose 1 mg/kg, route intravenous; details: in vivo; how it was run: as §1
[11] = Volume of distribution at steady state in rhesus monkey at 1 mg/kg, iv; assay type: ADME, organism-based, Macaca mulatta; design: dose 1 mg/kg, route intravenous; details: in vivo, read-out: Vdss; how it was run: as §1
[12] = Clearance in rhesus monkey at 1 mg/kg, iv; assay type: ADME, organism-based, Macaca mulatta; design: dose 1 mg/kg, route intravenous; details: in vivo; how it was run: as §1
[13] = Bioavailability in rhesus monkey at 1 mg/kg, iv; assay type: ADME, organism-based, Macaca mulatta; details: in vivo; how it was run: as §1
[14] = tested on: Canis familiaris; assay: AUC in beagle dog assessed as trans-4-(5-(5-fluoro-1H-benzo[d]imidazol-2-yl)-2,3'-bipyridin-6'-yloxy)cyclohexanecarboxylic acid at 2 mg/kg, po; assay type: ADME, organism-based, Canis lupus familiaris, Plasma; design: dose 2 mg/kg, route oral; details: in vivo
How it was run: (§2)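 Beagles; iv 0.55 mg/kg as a solution in EtOH/PEG400/water (10:50:40), and oral 2 mg/kg as a solution in 0.5% methylcellulose. Plasma measured for the parent and the epimer metabolite.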

[15] = AUC in beagle dog at 2 mg/kg, po; assay type: ADME, organism-based, Canis lupus familiaris; design: dose 2 mg/kg, route oral; details: plasma; how it was run: as §2
[16] = Tmax in beagle dog at 2 mg/kg, po; assay type: ADME, organism-based, Canis lupus familiaris; design: dose 2 mg/kg, route oral; details: in vivo; how it was run: as §2
[17] = Cmax in beagle dog at 2 mg/kg, po; assay type: ADME, organism-based, Canis lupus familiaris; design: dose 2 mg/kg, route oral; details: in vivo; how it was run: as §2
[18] = Half life in beagle dog at 0.55 mg/kg, iv; assay type: ADME, organism-based, Canis lupus familiaris; design: dose 0.55 mg/kg, route intravenous; details: in vivo; how it was run: as §2
[19] = Volume of distribution at steady state in beagle dog at 0.55 mg/kg, iv; assay type: ADME, organism-based, Canis lupus familiaris; design: dose 0.55 mg/kg, route intravenous; details: in vivo, read-out: Vdss; how it was run: as §2
[20] = Clearance in beagle dog at 0.55 mg/kg, iv; assay type: ADME, organism-based, Canis lupus familiaris; design: dose 0.55 mg/kg, route intravenous; details: in vivo; how it was run: as §2
[21] = Bioavailability in beagle dog at 0.55 mg/kg, iv; assay type: ADME, organism-based, Canis lupus familiaris; details: in vivo; how it was run: as §2
[22] = tested on: Rattus norvegicus; assay: AUC in Sprague-Dawley rat assessed as trans-4-(5-(5-fluoro-1H-benzo[d]imidazol-2-yl)-2,3'-bipyridin-6'-yloxy)cyclohexanecarboxylic acid at 10 mg/kg, po; assay type: ADME, organism-based, Plasma; design: dose 10 mg/kg, route oral; details: in vivo
How it was run: (§3)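 Sprague–Dawley rats; oral 10 mg/kg given as a solid dispersion formulation, with the iv arm at 1 mg/kg in EtOH/PEG400/water (10:50:40). Plasma exposure measured for the parent and for the epimer metabolite.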

[23] = AUC in Sprague-Dawley rat at 10 mg/kg, po; assay type: ADME, organism-based; design: dose 10 mg/kg, route oral; details: plasma; how it was run: as §3
[24] = Tmax in Sprague-Dawley rat at 10 mg/kg, po; assay type: ADME, organism-based; design: dose 10 mg/kg, route oral; details: in vivo; how it was run: as §3
[25] = Half life in Sprague-Dawley rat at 1 mg/kg, iv; assay type: ADME, organism-based; design: dose 1 mg/kg, route intravenous; details: in vivo
How it was run: (§4)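 Sprague–Dawley rats; intravenous dose of 1 mg/kg given as a solution in EtOH/PEG400/water (10:50:40).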

[26] = Cmax in Sprague-Dawley rat at 10 mg/kg, po; assay type: ADME, organism-based; design: dose 10 mg/kg, route oral; details: in vivo; how it was run: as §3
[27] = Volume of distribution at steady state in Sprague-Dawley rat at 1 mg/kg, iv; assay type: ADME, organism-based; design: dose 1 mg/kg, route intravenous; details: in vivo, read-out: Vdss; how it was run: as §4
[28] = Clearance in Sprague-Dawley rat at 1 mg/kg, iv; assay type: ADME, organism-based; design: dose 1 mg/kg, route intravenous; details: in vivo; how it was run: as §4
[29] = Bioavailability in Sprague-Dawley rat at 1 mg/kg, iv; assay type: ADME, organism-based; details: in vivo; how it was run: as §4
[30] = tested on: Mus musculus; assay: Reduction in triglyceride excursion in mouse at 10 mg/kg, po measured at 18 hrs by lipid tolerance test; assay type: functional; design: scale not given: the % may be the effect or the level left
How it was run: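 Mouse lipid tolerance test. Oral dose of 10 mg/kg as a suspension in 0.5% methylcellulose; triglyceride reduction read at 18 h.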

`O=C(O)[C@H]1CC[C@@H](Oc2ccc(-c3ccc(-c4nc5cc(F)c(F)cc5[nH]4)cn3)cn2)CC1` showed an IC50 [1] of 3.4 nM, a logD [2] of 1.28 and an IC50 [3] of 1.4 nM.
In the case of `N#Cc1ccc2nc(-c3ccc(-c4ccc(O[C@H]5CC[C@H](C(=O)O)CC5)nc4)nc3)[nH]c2c1`, the IC50 [1] is reported as 96 nM and the IC50 [3] is reported as 6 nM.
Work on `COc1ccc2[nH]c(-c3ccc(-c4ccc(O[C@H]5CC[C@H](C(=O)O)CC5)nc4)nc3)nc2n1` yielded an IC50 [3] of 14 nM.
With `CS(=O)(=O)c1ccc2nc(-c3ccc(-c4ccc(O[C@H]5CC[C@@H](C(=O)O)CC5)nc4)nc3)[nH]c2c1` the IC50 [1] was 358 nM and the IC50 [3] was 101 nM.
With `O=C(O)[C@H]1CC[C@@H](Oc2ccc(-c3ccc(-c4nc5cc(F)ccc5[nH]4)cn3)cn2)CC1` the Activity [4] was 72% and the Activity [5] was “Active”.
With `O=C(O)[C@H]1CC[C@@H](Oc2ccc(-c3ccc(-c4nc5ccc(F)cc5[nH]4)cn3)cn2)CC1` the AUC [6] was 560 nM·h, the AUC [7] was 200 nM·h and the Cmax [8] was 0.01 µM. It also gave a Tmax [9] of 8 h, a half-life [10] of 2 h and a Vd [11] of 0.37 L/kg. For the same compound, the clearance [12] was 0.744 L/h/kg, the bioavailability [13] was 3% and the AUC [14] was 60 nM·h. For the same compound, the AUC [15] was 50 nM·h, the Tmax [16] was 0.25 h and the Cmax [17] was 0.06 µM. It also gave a half-life [18] of 0.82 h, a Vd [19] of 0.63 L/kg and a clearance [20] of 1.94 L/h/kg. It also gave a bioavailability [21] of 2%, an AUC [22] of 2470 nM·h and an AUC [23] of 250 nM·h. The Tmax [24] was 2 h, the half-life [25] was 1.69 h and the Cmax [26] was 0.06 µM. For the same compound, the Vd [27] was 2.18 L/kg, the clearance [28] was 1.91 L/h/kg and the bioavailability [29] was 2%. For the same compound, the IC50 [1] was 3.4 nM, the logD [2] was 1.02 and the IC50 [3] was 2 nM.
In the case of `CS(=O)(=O)c1ccc2nc(-c3ccc(-c4ccc(O[C@H]5CC[C@H](C(=O)O)CC5)nc4)nc3)[nH]c2c1`, the IC50 [1] is reported as 727 nM and the IC50 [3] is reported as 137 nM.
In the case of `O=C(O)[C@H]1CC[C@@H](Oc2ccc(-c3ccc(-c4nc5cc(C(F)(F)F)ccc5[nH]4)cn3)cn2)CC1`, the Activity [30] is reported as 84%, the IC50 [1] is reported as 2.2 nM and the logD [2] is reported as 1.62. It also gave an IC50 [3] of 1.7 nM.
With `O=C(O)[C@H]1CC[C@H](Oc2ccc(-c3ccc(-c4nc5cc(Cl)ccc5[nH]4)cn3)cn2)CC1` the Activity [30] was 83%, the IC50 [1] was 4.2 nM and the logD [2] was 1.43. The IC50 [3] was 2 nM.
In the case of `O=C(O)[C@H]1CC[C@H](Oc2ccc(-c3ccc(-c4nc5ccccc5[nH]4)cn3)cn2)CC1`, the IC50 [1] is reported as 12 nM and the IC50 [3] is reported as 5.3 nM.
